An excerpt weighted towards active compounds, which were near 1.8% of everything screened.
M5 ag: human M5 muscarinic receptor agonists, primary screen, CHO-K1 cells, Fluo-8 calcium fluorescence. CHO-K1 hM5 cells; 0% DMSO wells, 100% maximal acetylcholine response. Muscarinic acetylcholine receptor M5 (Homo sapiens), P08912. 360,000 tested, 0.19% active. activation, % at 3 µM;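 active means activation above the run's mean over test compounds plus 3 SD, cut at about 23% in these data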;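 further: signal is peak over basal fluorescence ratio across the kinetic read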
Target sequence (P08912 whole entry, looked up): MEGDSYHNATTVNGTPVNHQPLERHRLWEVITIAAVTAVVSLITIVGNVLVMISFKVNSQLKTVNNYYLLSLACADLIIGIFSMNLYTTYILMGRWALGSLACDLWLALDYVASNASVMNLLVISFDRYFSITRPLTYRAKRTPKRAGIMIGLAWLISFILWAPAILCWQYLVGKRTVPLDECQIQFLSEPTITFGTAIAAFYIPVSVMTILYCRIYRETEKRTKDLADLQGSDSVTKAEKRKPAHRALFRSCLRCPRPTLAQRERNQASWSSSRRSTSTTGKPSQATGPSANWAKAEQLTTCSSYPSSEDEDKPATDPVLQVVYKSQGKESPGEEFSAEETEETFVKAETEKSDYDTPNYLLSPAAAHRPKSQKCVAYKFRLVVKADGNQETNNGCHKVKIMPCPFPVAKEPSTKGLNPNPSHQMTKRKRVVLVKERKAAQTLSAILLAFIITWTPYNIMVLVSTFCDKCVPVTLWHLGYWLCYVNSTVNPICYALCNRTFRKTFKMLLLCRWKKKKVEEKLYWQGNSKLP
M4 ag: human M4 muscarinic receptor agonists, primary screen, CHO-K1 cells, Fluo-8 calcium fluorescence. CHO-K1 hM4/Gqi5; vehicle 0%, full acetylcholine response 100%. activation, % at 3 µM. 360,000 tested, 0.14% active. AID 624127, 2012;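 active means activation above the run mean over all test wells plus 3 SD, cut at about 32% in these data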;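 further: peak over basal fluorescence ratio per well then scaled between controls; 0% = DMSO wells and 100% = acetylcholine at EC100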
CHRM4 antagonist: human M4 muscarinic receptor antagonists, primary screen, CHO cells, Fluo-8 calcium fluorescence. Muscarinic acetylcholine receptor M4 (Homo sapiens), P08173. CHO-hM4 cells, ACh EC80. inhibition, % at 3 µM. 360,000 tested, 0.73% active. AID 624125, 2012;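 active means inhibition above its plate's cutoff, the mean inhibition of sample wells plus 3 SD, cut at about 27% in these data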;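 further: 0% = acetylcholine EC80 with DMSO and 100% = DMSO without agonist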
M5 PAM: human M5 muscarinic receptor positive allosteric modulators, primary screen, CHO-K1 cells, Fluo-8 calcium fluorescence. 360,000 tested, 0.3% active. CHO-K1 hM5, ACh EC20 PAM; 0% = ACh EC20, 100% = ACh EC100. activation, % at 3 µM. Muscarinic acetylcholine receptor M5 (Homo sapiens), P08912;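 active means activation above the run cutoff, the mean activation of all test compounds plus 3 SD, cut at about 18% in these data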
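Probe or stimulus: acetylcholine, EC20 level; Assay system: human M5 receptor in CHO-K1 cells; Schedule: compound preincubation 140 s before EC20 acetylcholine addition; Technique: intracellular calcium via Fluo-8 fluorescence; Dosing: single-point, 3 µM nominal; Read-out basis: percent activation from peak-over-basal fluorescence ratio, scaled EC20-to-EC100 acetylcholine; Repeats: one well per compound, no replicates.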
CHRM4 PAM: human M4 muscarinic receptor positive allosteric modulators, primary screen, CHO-K1 cells, Fluo-8 calcium fluorescence | Muscarinic acetylcholine receptor M4 (Homo sapiens), P08173 | 360,000 tested, 0.4% active | CHO-K1 hM4/Gqi5, ACh EC20; 0% = ACh EC20, 100% = maximal ACh | activation, % at 3 µM | AID 624126, 2012;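 active means activation above its plate's cutoff, the mean activation of sample wells plus 3 SD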
M5 antag: human M5 muscarinic receptor antagonists, primary screen, CHO cells, Fluo-8 calcium fluorescence. Muscarinic acetylcholine receptor M5 (Homo sapiens), P08912. CHO-hM5 cells, ACh EC80. inhibition, % at 3 µM. 360,000 tested, 0.59% active. AID 624040, 2012;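 active means inhibition above a per-plate cutoff, the mean of that plate's test compounds plus 3 SD, cut at about 27% in these data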;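 further: 0% = acetylcholine EC80 with DMSO and 100% = DMSO without agonist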
The depositor's hits bear a star.

Results for CC1(C(=O)NS(=O)(=O)c2cccc(Cl)c2)CCN1C(=O)C1CCCCC1 (stereo not given) ?
M5 ag: 1; M4 ag: 0; CHRM4 antagonist: -2; M5 PAM: 1; CHRM4 PAM: 3; M5 antag: 4

Results for CCOC(=O)c1ccc(N2CCN(c3ccc(F)cc3)CC2)c(NC(=O)Nc2cccc(OC)c2)c1 ?
M5 ag: -1; M4 ag: 3; CHRM4 antagonist: -3; M5 PAM: -3; CHRM4 PAM: 3; M5 antag: -2

What do the screens show for `CCOC(=O)c1ccc(Oc2c(C)oc3c(CN4CCN(C)CC4)c(O)ccc3c2=O)cc1`?
M5 ag: -7; M4 ag: 0; CHRM4 antagonist: 33*; M5 PAM: -12; CHRM4 PAM: -20; M5 antag: -1

Results for Cc1ccc2nc(-c3ccco3)c(CC3CCCCC3)n2c1 ?
M5 ag: -1; M4 ag: 2; CHRM4 antagonist: 9; M5 PAM: 0; CHRM4 PAM: -1; M5 antag: 6

Results for S=c1[nH]ccc2ccccc12 ?
M5 ag: 3; M4 ag: 1; CHRM4 antagonist: -7; M5 PAM: -3; CHRM4 PAM: 2; M5 antag: 0

How did O=C1C(CN2CCCC2)CCCC1CN1CCCC1 (stereo not given) do in these assays?
M5 ag: -8; M4 ag: 0; CHRM4 antagonist: -5; M5 PAM: -2; CHRM4 PAM: -2; M5 antag: -2

What do the screens show for `CN1CCN(c2ncnc3scc(-c4ccccc4Cl)c23)CC1`?
M5 ag: -8; M4 ag: 4; CHRM4 antagonist: 4; M5 PAM: -16; CHRM4 PAM: -10; M5 antag: 30*

What do the screens show for `COc1ccc(N2CCN(CC(=O)NC(=O)NCc3ccco3)CC2)cc1`?
M5 ag: -1; M4 ag: 1; CHRM4 antagonist: 4; M5 PAM: 4; CHRM4 PAM: 3; M5 antag: -2

Results for Cc1ccc(CNc2nc(NCc3ccccc3)nc3ccsc23)c(C)c1 ?
M5 ag: 9; M4 ag: 22; CHRM4 antagonist: 28*; M5 PAM: -18; CHRM4 PAM: -13; M5 antag: 28*

What do the screens show for `COc1ccc(CNC(=O)[C@@H]2CC=C[C@@H]3CCN(Cc4ccc(Cl)c(Cl)c4)C(=O)[C@@H]32)cc1`?
M5 ag: 1; M4 ag: 5; CHRM4 antagonist: -6; M5 PAM: -4; CHRM4 PAM: 10; M5 antag: 9

What do the screens show for `O=C(CCCN1C(=O)c2ccccc2C1=O)Nc1ccc(S(=O)(=O)N2CCCCC2)cc1`?
M5 ag: 2; M4 ag: 13; CHRM4 antagonist: -20; M5 PAM: 3; CHRM4 PAM: 5; M5 antag: -7

How did CC(C)Cc1nnc(NC(=O)CCC(=O)NC2CCCC2)s1 do in these assays?
M5 ag: -1; M4 ag: 2; CHRM4 antagonist: -12; M5 PAM: 3; CHRM4 PAM: 2; M5 antag: 7

How did CCOc1ccccc1NC(=O)CCN1CCN(S(=O)(=O)c2ccc(Br)cc2)CC1 do in these assays?
M5 ag: 7; M4 ag: 6; CHRM4 antagonist: 3; M5 PAM: -1; CHRM4 PAM: 16*; M5 antag: -4

How did CCC1=NN2C(=N)/C(=C/c3cc(C)n(Cc4ccccc4)c3C)C(=O)N=C2S1 do in these assays?
M5 ag: 24*; M4 ag: 53*; CHRM4 antagonist: 4; M5 PAM: -26; CHRM4 PAM: -42; M5 antag: 3

What do the screens show for `CCCCn1c(=O)[nH]c2nc3cc(N)ccc3nc2c1=O`?
M5 ag: 22; M4 ag: 57*; CHRM4 antagonist: 22; M5 PAM: -11; CHRM4 PAM: -24; M5 antag: 16

How did S=C1NCN(Cc2ccccc2)CN1C1CCCCC1 do in these assays?
M5 ag: -1; M4 ag: 1; CHRM4 antagonist: 0; M5 PAM: 21*; CHRM4 PAM: 0; M5 antag: -9

Results for CCOc1ccc(NC(=O)Cn2nc(C(N)=O)c3ccccc3c2=O)cc1S(=O)(=O)N1CCCC1 ?
M5 ag: -2; M4 ag: 0; CHRM4 antagonist: -17; M5 PAM: 2; CHRM4 PAM: 23*; M5 antag: 10

Results for CCOCc1nnc(NC(=O)C2c3ccccc3Oc3ccccc32)s1 ?
M5 ag: 28*; M4 ag: 20; CHRM4 antagonist: -1; M5 PAM: -1; CHRM4 PAM: -1; M5 antag: 1

What do the screens show for `CCc1ccc(N=Nc2ccc(O)c3[nH]cnc23)cc1`?
M5 ag: 30*; M4 ag: 48*; CHRM4 antagonist: 28*; M5 PAM: -27; CHRM4 PAM: -13; M5 antag: 46*

Results for Cc1ccc(NC(=O)c2cnc(N3CCN(c4ccccn4)CC3)c3ccccc23)c(Br)c1 ?
M5 ag: 3; M4 ag: 12; CHRM4 antagonist: 30*; M5 PAM: -15; CHRM4 PAM: -21; M5 antag: 14

Results for CCn1cc([N+](=O)[O-])c(C(=O)N2N=C(c3cccc4ccccc34)CC2c2ccccc2O)n1 (stereo not given) ?
M5 ag: -3; M4 ag: 5; CHRM4 antagonist: 15; M5 PAM: 29*; CHRM4 PAM: 5; M5 antag: 2

Results for Cc1cc(N2CCCC2)ccc1/C=C1\NC(=S)N(C)C1=O ?
M5 ag: 42*; M4 ag: 13; CHRM4 antagonist: 9; M5 PAM: -9; CHRM4 PAM: -11; M5 antag: 7

Results for C[C@]1(CC/C(=C/CO)CO)[C@H](CO)CC[C@@]23COC(=O)C2=CCC[C@@H]31 ?
M5 ag: 1; M4 ag: 1; CHRM4 antagonist: -18; M5 PAM: 1; CHRM4 PAM: 9; M5 antag: 0

Results for COc1ccc2c(c1)OC[C@H]1[C@H]2N2C(=O)CN(Cc3ccccc3)C(=O)[C@@]2(C)[C@H]1c1ccccc1 ?
M5 ag: 2; M4 ag: 7; CHRM4 antagonist: -12; M5 PAM: 2; CHRM4 PAM: 13; M5 antag: 10

Results for COC1OC2COC(c3ccccc3)OC2C(O)C1NC(C)=O (stereo not given) ?
M5 ag: 2; M4 ag: -1; CHRM4 antagonist: 0; M5 PAM: 3; CHRM4 PAM: 4; M5 antag: -1

High-throughput results: PubChem, The Scripps Research Institute Molecular Screening Center
